Experimental data: ChEMBL document CHEMBL4196196, “Phosphonamidate Prodrugs of a Butyrophilin Ligand Display Plasma Stability and Potent Vγ9 Vδ2 T Cell Stimulation” (J Med Chem, 2018)
Calls of active or inactive are those of the source. The rule behind the calls is not given here.

What was measured:
K562 = assay: Cytotoxicity in human K562 cells assessed as reduction in cell viability incubated for 72 hrs by cell-QB reagent based assay; settings: K562, 72 h
Outline: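 K562 cells seeded at 0.5 × 10⁴ per well in RPMI and exposed to a range of compound concentrations, up to 100 µM, for 72 h. Cell-QB reagent was added for the final 2 h and read by fluorescence. Viability was expressed as % of untreated cells after subtracting a media-only blank. Three independent experiments.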

[1] = target: T1, Butyrophilin subfamily 3 member A1 (Homo sapiens, UniProt O00481); assay: Binding affinity to BTN3A1 in human PBMC assessed as stimulation of Vgamma9 Vdelta2 T cells at 100 nM incubated for 3 days and measured after 11 days post compound removal by flow cytometry
Outline: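 Human PBMC exposed to compound at 100 nM for 3 days, then left to proliferate 11 days before counting Vγ9Vδ2 T cells. […] Negative control was cells with interleukin 2 and no compound. Data from 3 independent experiments.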
Target sequence in this assay (O00481 30-513 limits assumed): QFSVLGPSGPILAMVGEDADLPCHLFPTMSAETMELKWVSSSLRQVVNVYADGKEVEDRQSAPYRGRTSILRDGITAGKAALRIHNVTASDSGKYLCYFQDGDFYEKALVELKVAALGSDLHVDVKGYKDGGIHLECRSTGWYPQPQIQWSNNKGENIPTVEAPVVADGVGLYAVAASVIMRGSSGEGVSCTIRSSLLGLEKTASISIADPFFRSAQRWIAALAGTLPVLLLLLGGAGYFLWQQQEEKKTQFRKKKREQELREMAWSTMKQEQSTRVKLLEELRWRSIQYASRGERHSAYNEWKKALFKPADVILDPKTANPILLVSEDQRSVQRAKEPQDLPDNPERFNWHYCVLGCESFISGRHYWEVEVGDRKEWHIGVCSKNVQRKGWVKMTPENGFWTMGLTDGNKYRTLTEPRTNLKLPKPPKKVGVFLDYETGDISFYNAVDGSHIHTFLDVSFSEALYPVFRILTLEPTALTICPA

[2] = target: T1, Butyrophilin subfamily 3 member A1; assay: Binding affinity to BTN3A1 in human Vgamma9 Vdelta2 T cells mixed with human K562 cells pretreated with compound for 4 hrs assessed as INF-gamma production measured after 20 hrs by ELISA
Outline: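 K562 target cells loaded with compound for 4 h, then washed. They were co-cultured with Vγ9Vδ2 T cells purified by negative selection, at 3:1 effector:target. After 20 h, supernatant interferon γ was measured by ELISA. EC₅₀ reported with 95% CI. Three independent experiments using ≥2 donors.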
Target sequence in this assay (O00481 whole entry): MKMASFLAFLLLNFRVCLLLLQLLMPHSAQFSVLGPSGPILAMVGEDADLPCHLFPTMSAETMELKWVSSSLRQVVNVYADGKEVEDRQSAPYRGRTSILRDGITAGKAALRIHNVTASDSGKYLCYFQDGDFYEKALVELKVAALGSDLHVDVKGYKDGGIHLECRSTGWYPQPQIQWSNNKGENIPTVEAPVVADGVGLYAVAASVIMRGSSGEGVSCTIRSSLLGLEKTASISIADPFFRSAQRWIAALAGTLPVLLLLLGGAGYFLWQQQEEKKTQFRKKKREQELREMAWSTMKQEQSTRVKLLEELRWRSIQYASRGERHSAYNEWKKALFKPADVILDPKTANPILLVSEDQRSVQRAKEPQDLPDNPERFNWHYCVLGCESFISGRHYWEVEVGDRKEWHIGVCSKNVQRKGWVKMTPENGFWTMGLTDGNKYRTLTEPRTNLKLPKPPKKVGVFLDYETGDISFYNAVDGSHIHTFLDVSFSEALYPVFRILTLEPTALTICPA

[3] = target: T1, Butyrophilin subfamily 3 member A1; assay: Binding affinity to BTN3A1 in human PBMC assessed as stimulation of Vgamma9 Vdelta2 T cells at 100 nM incubated for 3 days and measured after 11 days post compound removal by flow cytometry relative to (E)-dimethyl 5-hydroxy-4-methylpent-3-enylphosphonate
Target sequence in this assay (O00481 30-513 limits assumed): as the sequence (O00481 30-513 limits assumed) above

[4] = target: T1, Butyrophilin subfamily 3 member A1; assay: Binding affinity to BTN3A1 in human PBMC assessed as stimulation of Vgamma9 Vdelta2 T cells at 100 nM incubated for 3 days and measured after 11 days post compound removal by flow cytometry relative to sodium (E)-5-hydroxy-4-methylpent-3-enylphosphonate
Target sequence in this assay (O00481 30-513 limits assumed): as above

[5] = Stability in 50% pooled human plasma assessed as half life at 100 uM by LC-MS method; format: ADME, cell-free
Outline: (§1)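 Compound at 100 µM final in pooled human plasma diluted to 50% with PBS, pH 7.5. Analysed by positive-mode LC-MS on C18 with a water/acetonitrile gradient from 25 to 80% over 9 min. Fraction remaining came from peak integration, and half-life was calculated from it. Each point run 2–4 times.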

[6] = Stability in 50% pooled human plasma assessed as compound hydrolysis at 100 uM after 2 hrs by LC-MS method relative to control; format: ADME, cell-free; settings: read-out: Drug degradation
Outline: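 Compound at 100 µM final in pooled human plasma diluted to 50% with PBS, pH 7.5. Sampled at 2 h (also 24 h), then extracted into acetonitrile and debris spun down. Analysed by positive-mode LC-MS on C18 with a 25→80% acetonitrile gradient over 9 min. Fraction remaining from peak integration; 2–4 independent runs.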

[7] = Half life in human plasma; format: ADME, cell-free
Outline: as §1, with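 “7.5. Incubated for various times, including 2 and 24 h, then extracted with acetonitrile and centrifuged.” for “7.5.”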

Structure (SMILES) | IC50 (K562) | Activity [1] | EC50 [2] | Ratio EC50 [3] | Ratio EC50 [4] | t1/2 [5] | metabolised at 2 h, 100 µM [6] | half-life [7]
Oc1cccc2ccccc12 [1-NAPHTHOL] | > 100000 nM | – | – | – | – | – | – | –
C/C(=C\COP(=O)(O)OP(=O)(O)O)CO | – | Active | – | – | – | – | – | –
COC(=O)CNP(=O)(CC/C=C(\C)CO)Oc1cccc2ccccc12 (stereo unspecified) | 40000 nM | Active | 130 nM | 12 | 9100 | > 24 h | – | –
COC(=O)CNP(=O)(CC/C=C(\C)CO)Oc1ccc2ccccc2c1 (stereo unspecified) | > 100000 nM | Active | 120 nM | 9.3 | 6900 | > 24 h | – | –
C/C(=C\CCP(=O)(OCOC(=O)C(C)(C)C)OCOC(=O)C(C)(C)C)CO | – | Active | – | – | – | 8.4 h | > 95% | –
CCOC(=O)CNP(=O)(CC/C=C(\C)CO)Oc1cccc2ccccc12 (stereo unspecified) | – | Active | 62 nM | 15 | 11000 | > 24 h | – | –
Oc1ccc2ccccc2c1 [BETANAPHTHOL] | > 100000 nM | – | – | – | – | – | – | –
CCOC(=O)CNP(=O)(CC/C=C(\C)CO)Oc1ccccc1 (stereo unspecified) | > 100000 nM | Active | 170 nM | – | – | – | – | –
C/C(=C\CCP(=O)(NCC(=O)OC(C)C)Oc1cccc2ccccc12)CO (stereo unspecified) | > 100000 nM | Active | 290 nM | 16 | 12000 | > 24 h | – | –
CCOC(=O)CNP(=O)(CC/C=C(\C)CO)Oc1ccc2ccccc2c1 (stereo unspecified) | – | Active | 93 nM | 10 | 7500 | > 24 h | – | –
C/C(=C\CCP(=O)(NCC(=O)OC(C)C)Oc1ccc2ccccc2c1)CO (stereo unspecified) | > 100000 nM | Active | 210 nM | 6.6 | 4900 | > 24 h | – | –
COC(=O)CNP(=O)(CC/C=C(\C)CO)Oc1ccccc1 (stereo unspecified) | > 100000 nM | Active | 460 nM | 3.6 | 2700 | > 24 h | – | –
COc1ccc2cc(C(=O)OCOP(=O)(CC/C=C(\C)CO)OC)c(=O)oc2c1 (stereo unspecified) | – | – | – | – | – | – | – | 6 to 8 h
Oc1ccccc1 [PHENOL] | > 100000 nM | – | – | – | – | – | – | –
C/C(=C\CCP(=O)(NCC(=O)OC(C)C)Oc1ccccc1)CO (stereo unspecified) | – | Active | 740 nM | 4.9 | 3600 | > 24 h | – | –
